Test results published in the array DNA melting data of Ke et al. (doi:10.1101/2024.01.08.574731).

Legend:
[1] = folding enthalpy; higher = less favourable; fluorescence melt of hairpins on a sequencing array, two-state fit; details: sodium 0.088 M
Summary of the method: (§1)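 Library hairpins on a sequenced MiSeq flow cell carried annealed Cy3 and quencher oligos, and their Cy3 fluorescence was imaged in 50 mM Na-HEPES pH 8.0 with 25 mM NaCl, in 2.5 °C steps up to 60 °C. Signals were normalised to Cy3 before quenching and to control constructs. Melting temperature and folding enthalpy were obtained from bootstrapped two-state fits, combined by inverse-variance weighting across four replicates, and the fitted temperatures were then raised by 9.35 °C to match UV melts.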

[2] = melting temperature; fluorescence melt of hairpins on a sequencing array, two-state fit, raised by 9.35 °C to match UV melts; details: sodium 0.088 M
Summary of the method: as §1

Sequence | folding enthalpy [1] [kJ/mol] | Tm [2] [°C]
GCTGAAGGAAACTTCAGC (((((((....))))))) | -172 | 62.4
GGATTGGCGAAAGCCTCC (((..(((....)))))) | -43.8 | 35.3
GTGTACGGAAACGTACAC (((((((....))))))) | -141 | 67.2
GCGTACTCGAAAGAGCGC (((..(((....)))))) | -120 | 47.8
GGTGTTGGAAACAATACC (((.(((....))).))) | -166 | 47.4
GCGGATACCGC ((((...)))) | -108 | 57.1
GTGCTCGAAAGAGATCAC ((((((....)))..))) | -57 | 30.9
GAGTAAGAAATTACTC ((((((....)))))) | -103 | 40.1
GCTTGGCGAAAGCCTCGC ((..(((....)))..)) | -72.9 | 41.8
GATCAATGGTTGATC ((((((...)))))) | -112 | 41
GGAGTAGGAAACTGCTCC ((((.((....)).)))) | -119 | 51.4
GAAGTCCGAAAGGATTTC (((.(((....))).))) | -132 | 50.2
GGTGCCGGAAACGGTGCC ((..(((....)))..)) | -174 | 56.6
GGACGAGAAATCGTCC ((((((....)))))) | -197 | 60.2
GATCCTTATCAGGATC ((((((....)))))) | -139 | 51
GTTCTGTCGAAAGACAAC (((..(((....)))))) | -40 | 23.8
GCCAGCGAAAGCTGAGGC ((((((....)))..))) | -65 | 53.5
TATTGGAAACAATA (((((....))))) | -24.9 | 25.5
GATCAATCGTTGATC ((((((...)))))) | -112 | 40.4
GTTATCCGAAAGGAAAAC (((.(((....))).))) | -106 | 40.8
GATCCGTTGGCGGATC ((((((....)))))) | -153 | 59.6
GATCTAGATATAGATC ((((((....)))))) | -144 | 46.8
GGCAAGCCGAAAGGCGCC (((..(((....)))))) | -60.3 | 59.8

Sequence | folding enthalpy [1] [kJ/mol] | Tm [2] [°C]
CGGACGGAAACGTGCCCG ((((((....)))..))) | -62 | 35.9
GCACAGCCGAAAGGCTGC (((..(((....)))))) | -25.5 | 39.9
GCCTTGCGAAAGCAATGC ((.((((....)))).)) | -72.9 | 56.9
GATCCCAATGGGGATC ((((((....)))))) | -139 | 60.7
GGCATAACGAAAGTTGCC (((..(((....)))))) | -109 | 50.8
GCGTACGAAAGTAGCCGC ((((((....)))..))) | -60.3 | 51.2
GGGTCAGGAAACCAACCC ((((..(....)..)))) | -65.9 | 33
CGGCCGGAAACGGCCCG ((((((....))).))) | -30.4 | 58.5
GTGGCTGGAAACAGTCGC (.(.(((....))).).) | -103 | 47
GTCGCTGGAAACGGCGAC (((((.(....).))))) | -183 | 65.7
GGCCCCGAAAGGGGTGCC ((((((....)))..))) | -50.5 | 59.1
GATCCTGATAAGGATC ((((((....)))))) | -155 | 64.4
GTCCTAGGAAACTGGGAC ((((.((....)).)))) | -158 | 49.4
GCGACGCGAAAGCGAAGC ((..(((....)))..)) | -153 | 66.2
GCATAGAAATATGC (((((....))))) | -91.8 | 43.3
GATCTCTCCCGAGATC ((((((....)))))) | -172 | 52.1
GTGGAGGCGAAAGCCCAC (((..(((....)))))) | -71.3 | 52.9
GGTACTGGAAACAGTATC (.(((((....))))).) | -89 | 44.4
GCATTGCGAAAGCTGTGC (((..((....))..))) | -92.8 | 56
GATCCTATCCAGGATC ((((((....)))))) | -141 | 53
GCACAGGGAAACCTGCGC ((.((((....)))).)) | -185 | 51.8
GGGATACGAAAGTACCCC (((.(((....))).))) | -156 | 50.8
GGGTGCGGAAACGTGCCC (((..((....))..))) | -167 | 57.3

Sequence | folding enthalpy [1] [kJ/mol] | Tm [2] [°C]
GGATGCGAAAGCATGTCC ((((((....)))..))) | -49 | 35.9
CGACCCGGAAACGGATCG (((.(((....))).))) | -140 | 48.8
GATCTTCGCAAGATC ((((((...)))))) | -141 | 45.4
GTGGATGGAAACACCCAC ((((.((....)).)))) | -136 | 44.2
GATCATACGCATGATC ((((((....)))))) | -155 | 48
GTCTCCGAAAGGAGGAC ((((((....))).))) | -68.5 | 50.8
GTGTTCGGAAACGAGCAC (((.(((....))).))) | -169 | 53.8
GGCGGCGGAAACGCCACC ((.((((....)))).)) | -115 | 63.7
TTGGGGAAACCCAA (((((....))))) | -72.6 | 43.4
GGACACGAAAGTGAATCC ((((((....)))..))) | -66.5 | 32.9
GGCGGTGGAAACACTGCC (((.(((....))).))) | -198 | 61.6
GATCCCGAAAGGGAGATC ((((((....)))..))) | -86 | 50.5
GATCTTAAGAAGATC ((((((...)))))) | -107 | 40.5
GTAAGCGAAAGCTTAC ((((((....)))))) | -117 | 67.2
GAGAACACGAAAGTGCTC (((..(((....)))))) | -65.4 | 32.9
GATCCATTTTGGATC ((((((...)))))) | -140 | 53.6
GCGAAGCGAAAGCTTAGC ((.((((....)))).)) | -67.3 | 56
GATCAAGGTGTTGATC ((((((....)))))) | -133 | 46.1
GATCTTGAGAAAGATC ((((((....)))))) | -134 | 45.9
GATAGCGAAAGCTGTATC ((((((....)))..))) | -53.4 | 31.9
GATCGGGGCGCCGATC ((((((....)))))) | -163 | 58.4
GCCTTGCGAAAGCATGGC (((.(((....))).))) | -187 | 62.1
CTAGGGAAACCTAG (((((....))))) | -71.8 | 39.4

Sequence | folding enthalpy [1] [kJ/mol] | Tm [2] [°C]
GATCGACAACTCGATC ((((((....)))))) | -141 | 48.5
GCCAAGGGAAACTTTGGC (((((.(....).))))) | -126 | 48.6
GGGTCGGGAAACCGACTC (.(((((....))))).) | -60.3 | 58.9
GCATGCGAAAGCAGATGC ((((((....)))..))) | -103 | 51.4
GATAAAGGAAACTTTGTC ((.((((....)))).)) | -58.8 | 32.2
GCGACCGAAAGGTGACGC ((((((....)))..))) | -112 | 52
GGTTAACCGAAAGGTACC (((..(((....)))))) | -72.6 | 38
GCACCTGGAAACGGGTGC (((((.(....).))))) | -201 | 60.9
GGGTACGAAAGTACACCC ((((((....)))..))) | -55.9 | 50.2
GCCGGTCGAAAGACGGGC (((.(((....))).))) | -167 | 63.9
GGGGATCGAAAGATTCCC (((.(((....))).))) | -224 | 57.5
GCAACTGCGAAAGCATGC (((..(((....)))))) | -56.5 | 40.2
GAAATGGGAAACCATTTC (((((((....))))))) | -157 | 53.9
GGCTCCGGAAACGGGGCC (((.(((....))).))) | -212 | 67.5
GGGCTTACGAAAGTACCC (((..(((....)))))) | -87.7 | 34.4
GACCACGGAAACGTAGCC (.(.(((....))).).) | -39.7 | 23.6
GTCAACCCGAAAGGGGAC (((..(((....)))))) | -62.8 | 41.8
GATCAGGTTACTGATC ((((((....)))))) | -160 | 57.6
GAGCCCGAAAGGGGCCTC ((((((....)))..))) | -56.4 | 49.9
GATCAATGTGTTGATC ((((((....)))))) | -146 | 50.4
GCTAATCGAAAGATGAGC (((.(((....))).))) | -132 | 47.8
GTAGGACGAAAGTCGTAC (((.(((....))).))) | -149 | 53.2
GATCGGAGGGCCGATC ((((((....)))))) | -156 | 55.1
